57 sequences from the array DNA melting data of Ke et al. (doi:10.1101/2024.01.08.574731) can be followed below.

Series [1] can be described thus: melting temperature; fluorescence melt of hairpins on a sequencing array, two-state fit, raised by 9.35 °C to match UV melts. Particulars: sodium 0.088 M. In short, it runs like this:
(§1)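 Bootstrapped two-state fits yielded melting temperature and folding enthalpy for library hairpins. Cy3 fluorescence, with annealed Cy3 and quencher oligos, was imaged on a sequenced MiSeq flow cell in 50 mM Na-HEPES pH 8.0, 25 mM NaCl in 2.5 °C steps up to 60 °C, and normalised to pre-quench Cy3 and to control constructs. Four replicates were combined by inverse variance, and fitted temperatures were raised by 9.35 °C to match UV melts.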

Series [2] in a line: folding enthalpy; higher = less favourable; fluorescence melt of hairpins on a sequencing array, two-state fit. To be noted: sodium 0.088 M. In short, it runs like this:
as §1

Turning to GATCGTACCCACGATC ((((((....)))))), the Tm in series [1] amounted to 54.1 °C. Further, the folding enthalpy in series [2] was -40 kcal/mol.
On the same counts, the results for GATCGTAGGACGATC ((((((...)))))) are 54.7 °C and -44.2 kcal/mol.
In the case of GATCGTAGTAACGATC ((((((....)))))), the Tm in series [1] is 55.7 °C. For the same sequence, the folding enthalpy in series [2] was -41.5 kcal/mol.
Regarding GATCGTATAGACGATC ((((((....)))))), in series [1], the Tm amounted to 53 °C. Further, the folding enthalpy in series [2] was -38.1 kcal/mol.
GATCGTATGGACGATC ((((((....)))))): the Tm in series [1] is 56.5 °C. The folding enthalpy in series [2] was -27 kcal/mol.
Regarding GATCGTATGTACGATC ((((((....)))))), the Tm in series [1] was 56.8 °C. Besides, the folding enthalpy in series [2] was -37.7 kcal/mol.
Turning to GATCGTATTACGATC ((((((...)))))), in series [1], the Tm is 57 °C. Also, the folding enthalpy in series [2] is -36.1 kcal/mol.
Turning to GATCGTATTCACGATC ((((((....)))))), the Tm in series [1] was found to be 55.1 °C. For the same sequence, in series [2], the folding enthalpy is -34.7 kcal/mol.
Regarding GATCGTCATTACGATC ((((((....)))))), in series [1], the Tm amounted to 54.8 °C. In series [2], the folding enthalpy is -38.5 kcal/mol.
GATCGTCCAGACGATC ((((((....)))))): the Tm in series [1] came out at 59.8 °C. Also, in series [2], the folding enthalpy was -42.3 kcal/mol.
Take GATCGTCCGACGATC ((((((...)))))): in series [1], the Tm amounted to 53.9 °C. Further, the folding enthalpy in series [2] is -40.9 kcal/mol.
On the same counts, the results for GATCGTCCTGACGATC ((((((....)))))) are 59.4 °C and -46.3 kcal/mol.
On to GATCGTCGAGACGATC ((((((....)))))), for which, in series [1], the Tm came to 60 °C. Moreover, the folding enthalpy in series [2] was -36.9 kcal/mol.
Take GATCGTCGCAACGATC ((((((....)))))): the Tm in series [1] is 56.2 °C. In series [2], the folding enthalpy was -38.1 kcal/mol.
With GATCGTCGGACGATC ((((((...)))))), the Tm in series [1] turned out to be 53.8 °C. Also, in series [2], the folding enthalpy was -38.9 kcal/mol.
The corresponding values for GATCGTCGTACGATC ((((((...)))))) are 60.4 °C and -29.3 kcal/mol.
In the case of GATCGTCGTCACGATC ((((((....)))))), in series [1], the Tm came to 53.5 °C. Moreover, in series [2], the folding enthalpy was -40.6 kcal/mol.
As for GATCGTCGTGACGATC ((((((....)))))), the Tm in series [1] came out at 63.4 °C. In addition, in series [2], the folding enthalpy is -50 kcal/mol.
For GATCGTCTAAACGATC ((((((....)))))), the Tm in series [1] stood at 56.1 °C. Besides, in series [2], the folding enthalpy is -43 kcal/mol.
The corresponding values for GATCGTCTACACGATC ((((((....)))))) are 53.9 °C and -39.8 kcal/mol.
On the same counts, the results for GATCGTCTGGACGATC ((((((....)))))) are 57.5 °C and -42.6 kcal/mol.
Consider GATCGTCTTGACGATC ((((((....)))))), for which the Tm in series [1] worked out at 66.3 °C. Besides, the folding enthalpy in series [2] is -35.9 kcal/mol.
The corresponding values for GATCGTGACACGATC ((((((...)))))) are 59.9 °C and -40.4 kcal/mol.
For the sequence GATCGTGAGCACGATC ((((((....)))))), the Tm in series [1] came to 55.9 °C. Also, the folding enthalpy in series [2] is -37.1 kcal/mol.
For GATCGTGATTACGATC ((((((....)))))), the Tm in series [1] was found to be 56 °C. In addition, the folding enthalpy in series [2] was -38.8 kcal/mol.
On the same counts, the results for GATCGTGCGAAAGCAATC (((..(((....)))))) are 23.5 °C and -6.96 kcal/mol.
Consider GATCGTGCGACGATC ((((((...)))))), for which the Tm in series [1] worked out at 56.8 °C. The folding enthalpy in series [2] was -38.4 kcal/mol.
Take GATCGTGCTACGATC ((((((...)))))): in series [1], the Tm came out at 57.3 °C. Further, the folding enthalpy in series [2] is -41 kcal/mol.
Turning to GATCGTGGAAACGTGATC ((((..(....)..)))), the Tm in series [1] stood at 37.3 °C. Besides, in series [2], the folding enthalpy was -17.1 kcal/mol.
GATCGTGGATACGATC ((((((....)))))): the Tm in series [1] was 60.7 °C. Besides, the folding enthalpy in series [2] was -51.4 kcal/mol.
Consider GATCGTGTCTACGATC ((((((....)))))), for which, in series [1], the Tm was 59.8 °C. In series [2], the folding enthalpy is -38.3 kcal/mol.
As for GATCGTGTGACGATC ((((((...)))))), the Tm in series [1] worked out at 54.7 °C. In addition, the folding enthalpy in series [2] was -40.1 kcal/mol.
As to GATCGTGTGCACGATC ((((((....)))))), in series [1], the Tm was 59.9 °C. Further, the folding enthalpy in series [2] is -39.3 kcal/mol.
With GATCGTTAAAACGATC ((((((....)))))), the Tm in series [1] worked out at 54.5 °C. In addition, the folding enthalpy in series [2] was -35.6 kcal/mol.
The corresponding values for GATCGTTAAACGATC ((((((...)))))) are 53.2 °C and -34.6 kcal/mol.
The corresponding values for GATCGTTATGACGATC ((((((....)))))) are 55.9 °C and -38.6 kcal/mol.
GATCGTTCACACGATC ((((((....)))))): in series [1], the Tm came out at 54.5 °C. Besides, the folding enthalpy in series [2] was -40.3 kcal/mol.
Turning to GATCGTTCATACGATC ((((((....)))))), in series [1], the Tm amounted to 54.9 °C. Further, in series [2], the folding enthalpy was -46.9 kcal/mol.
On the same counts, the results for GATCGTTCCCACGATC ((((((....)))))) are 53.8 °C and -43.2 kcal/mol.
For the sequence GATCGTTCGAACGATC ((((((....)))))), the Tm in series [1] worked out at 56.6 °C. Also, the folding enthalpy in series [2] is -53.9 kcal/mol.
Regarding GATCGTTCGACGATC ((((((...)))))), the Tm in series [1] amounted to 55.7 °C. Further, the folding enthalpy in series [2] was -38.2 kcal/mol.
As for GATCGTTGAGACGATC ((((((....)))))), in series [1], the Tm stood at 58.1 °C. The folding enthalpy in series [2] was -39.4 kcal/mol.
On to GATCGTTGGAACGATC ((((((....)))))), for which the Tm in series [1] was 54.4 °C. Besides, the folding enthalpy in series [2] is -42.4 kcal/mol.
GATCGTTGGTACGATC ((((((....)))))): the Tm in series [1] worked out at 55.2 °C. Moreover, the folding enthalpy in series [2] is -38.4 kcal/mol.
The corresponding values for GATCGTTGTAACGATC ((((((....)))))) are 58.4 °C and -48.8 kcal/mol.
GATCGTTTAAACGATC ((((((....)))))): the Tm in series [1] worked out at 56.1 °C. Further, in series [2], the folding enthalpy was -48.9 kcal/mol.
As for GATCGTTTAACGATC ((((((...)))))), in series [1], the Tm turned out to be 55.7 °C. Moreover, in series [2], the folding enthalpy was -36.6 kcal/mol.
On to GATCGTTTCACGATC ((((((...)))))), for which the Tm in series [1] was 58.6 °C. Moreover, in series [2], the folding enthalpy was -33.5 kcal/mol.
Consider GATCGTTTCCACGATC ((((((....)))))), for which, in series [1], the Tm turned out to be 54 °C. The folding enthalpy in series [2] is -40.5 kcal/mol.
Regarding GATCGTTTTACGATC ((((((...)))))), the Tm in series [1] was 60.1 °C. Moreover, the folding enthalpy in series [2] is -40.8 kcal/mol.
On the same counts, the results for GATCTAAACATAGATC ((((((....)))))) are 37 °C and -26.9 kcal/mol.
Turning to GATCTAAACGTAGATC ((((((....)))))), the Tm in series [1] amounted to 35.8 °C. Further, the folding enthalpy in series [2] was -28.7 kcal/mol.
The corresponding values for GATCTAACCTAGATC ((((((...)))))) are 38.1 °C and -29 kcal/mol.
On the same counts, the results for GATCTAACGCTAGATC ((((((....)))))) are 38.1 °C and -20.7 kcal/mol.
Turning to GATCTAAGAATAGATC ((((((....)))))), in series [1], the Tm was 34 °C. The folding enthalpy in series [2] is -20.4 kcal/mol.
For the sequence GATCTAAGTCTAGATC ((((((....)))))), the Tm in series [1] came to 37.7 °C. Besides, the folding enthalpy in series [2] was -25.4 kcal/mol.
As to GATCTAAGTTTAGATC ((((((....)))))), the Tm in series [1] was found to be 41.9 °C. Moreover, the folding enthalpy in series [2] is -30 kcal/mol.
